Results taken from ChEMBL document CHEMBL4364248, “Discovery of 1,2,4-oxadiazole-Containing hydroxamic acid derivatives as histone deacetylase inhibitors potential application in cancer therapy” (Eur J Med Chem, 2019).
The source made the active and inactive calls. No cut-off for these calls is given here.

Columns and labels:
[1] = target: T1, Protein deacetylase HDAC6 (Homo sapiens) (UniProt Q9UBN7); experiment: Inhibition of recombinant full length HDAC6 (unknown origin) using Ac-peptide-AMC as substrate at 100 nM after 1 hr by fluorescence assay relative to control
T1 sequence (whole entry): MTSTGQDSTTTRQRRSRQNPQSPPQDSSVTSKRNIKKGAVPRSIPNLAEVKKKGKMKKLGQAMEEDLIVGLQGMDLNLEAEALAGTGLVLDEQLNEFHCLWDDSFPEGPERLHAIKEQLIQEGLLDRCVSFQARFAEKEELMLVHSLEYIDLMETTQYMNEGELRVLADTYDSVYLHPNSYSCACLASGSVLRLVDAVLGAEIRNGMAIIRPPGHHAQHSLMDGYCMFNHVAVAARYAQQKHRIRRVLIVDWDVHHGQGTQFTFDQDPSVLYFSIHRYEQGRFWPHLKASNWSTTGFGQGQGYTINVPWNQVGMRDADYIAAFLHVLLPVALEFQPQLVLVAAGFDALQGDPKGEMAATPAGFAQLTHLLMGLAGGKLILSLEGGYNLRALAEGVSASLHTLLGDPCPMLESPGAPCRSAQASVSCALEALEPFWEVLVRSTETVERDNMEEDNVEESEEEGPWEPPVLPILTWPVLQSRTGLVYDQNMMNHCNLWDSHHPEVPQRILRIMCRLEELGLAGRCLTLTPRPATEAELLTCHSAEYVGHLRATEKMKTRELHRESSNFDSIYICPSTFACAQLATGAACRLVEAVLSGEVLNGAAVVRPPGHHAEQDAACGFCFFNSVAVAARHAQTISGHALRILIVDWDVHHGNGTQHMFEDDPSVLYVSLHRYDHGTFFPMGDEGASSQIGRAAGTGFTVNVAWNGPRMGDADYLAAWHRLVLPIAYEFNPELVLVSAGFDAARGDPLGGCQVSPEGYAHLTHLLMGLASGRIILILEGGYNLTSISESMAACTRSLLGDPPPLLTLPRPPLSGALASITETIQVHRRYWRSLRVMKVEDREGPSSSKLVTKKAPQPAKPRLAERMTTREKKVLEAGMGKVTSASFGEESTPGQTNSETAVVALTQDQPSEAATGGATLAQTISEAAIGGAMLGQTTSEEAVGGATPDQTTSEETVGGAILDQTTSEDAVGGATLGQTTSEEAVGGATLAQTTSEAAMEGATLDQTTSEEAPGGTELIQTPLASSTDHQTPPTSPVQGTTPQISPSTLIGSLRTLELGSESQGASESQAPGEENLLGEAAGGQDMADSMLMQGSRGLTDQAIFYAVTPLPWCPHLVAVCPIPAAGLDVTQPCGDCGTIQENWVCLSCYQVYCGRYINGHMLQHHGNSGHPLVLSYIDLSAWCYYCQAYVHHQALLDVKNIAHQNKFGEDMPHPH
How it was run: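 Full-length recombinant HDAC1 or HDAC6 was incubated with compound, trypsin and Ac-peptide-AMC substrate for 1 h at room temperature. Fluorescence was read at ex 355/em 460 nm. Inhibition was calculated against the DMSO vehicle control.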

[2] = target: Histone deacetylase 8 (Homo sapiens, UniProt Q9BY41); experiment: Inhibition of recombinant full length C-terminal His-tagged human HDAC8 expressed in baculovirus infected in Sf9 cells using Ac-peptide-AMC as substrate after 1 hr by fluorescence assay
Sequence of Histone deacetylase 8 (Q9BY41 whole entry): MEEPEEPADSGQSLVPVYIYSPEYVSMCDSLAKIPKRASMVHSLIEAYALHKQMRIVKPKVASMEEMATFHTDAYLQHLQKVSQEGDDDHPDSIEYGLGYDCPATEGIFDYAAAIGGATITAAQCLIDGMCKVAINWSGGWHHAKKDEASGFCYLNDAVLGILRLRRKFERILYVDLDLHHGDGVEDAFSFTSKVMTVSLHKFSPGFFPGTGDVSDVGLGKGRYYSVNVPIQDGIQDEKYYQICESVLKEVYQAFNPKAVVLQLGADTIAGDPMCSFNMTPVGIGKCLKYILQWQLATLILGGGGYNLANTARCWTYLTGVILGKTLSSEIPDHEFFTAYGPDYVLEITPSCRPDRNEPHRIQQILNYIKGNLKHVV

[3] = target: Histone deacetylase 5 (Homo sapiens, UniProt Q9UQL6); experiment: Inhibition of recombinant full length N-terminal GST-tagged human HDAC5 expressed in baculovirus infected Sf9 cells using Ac-peptide-AMC as substrate after 1 hr by fluorescence assay
Sequence of Histone deacetylase 5 (Q9UQL6 whole entry): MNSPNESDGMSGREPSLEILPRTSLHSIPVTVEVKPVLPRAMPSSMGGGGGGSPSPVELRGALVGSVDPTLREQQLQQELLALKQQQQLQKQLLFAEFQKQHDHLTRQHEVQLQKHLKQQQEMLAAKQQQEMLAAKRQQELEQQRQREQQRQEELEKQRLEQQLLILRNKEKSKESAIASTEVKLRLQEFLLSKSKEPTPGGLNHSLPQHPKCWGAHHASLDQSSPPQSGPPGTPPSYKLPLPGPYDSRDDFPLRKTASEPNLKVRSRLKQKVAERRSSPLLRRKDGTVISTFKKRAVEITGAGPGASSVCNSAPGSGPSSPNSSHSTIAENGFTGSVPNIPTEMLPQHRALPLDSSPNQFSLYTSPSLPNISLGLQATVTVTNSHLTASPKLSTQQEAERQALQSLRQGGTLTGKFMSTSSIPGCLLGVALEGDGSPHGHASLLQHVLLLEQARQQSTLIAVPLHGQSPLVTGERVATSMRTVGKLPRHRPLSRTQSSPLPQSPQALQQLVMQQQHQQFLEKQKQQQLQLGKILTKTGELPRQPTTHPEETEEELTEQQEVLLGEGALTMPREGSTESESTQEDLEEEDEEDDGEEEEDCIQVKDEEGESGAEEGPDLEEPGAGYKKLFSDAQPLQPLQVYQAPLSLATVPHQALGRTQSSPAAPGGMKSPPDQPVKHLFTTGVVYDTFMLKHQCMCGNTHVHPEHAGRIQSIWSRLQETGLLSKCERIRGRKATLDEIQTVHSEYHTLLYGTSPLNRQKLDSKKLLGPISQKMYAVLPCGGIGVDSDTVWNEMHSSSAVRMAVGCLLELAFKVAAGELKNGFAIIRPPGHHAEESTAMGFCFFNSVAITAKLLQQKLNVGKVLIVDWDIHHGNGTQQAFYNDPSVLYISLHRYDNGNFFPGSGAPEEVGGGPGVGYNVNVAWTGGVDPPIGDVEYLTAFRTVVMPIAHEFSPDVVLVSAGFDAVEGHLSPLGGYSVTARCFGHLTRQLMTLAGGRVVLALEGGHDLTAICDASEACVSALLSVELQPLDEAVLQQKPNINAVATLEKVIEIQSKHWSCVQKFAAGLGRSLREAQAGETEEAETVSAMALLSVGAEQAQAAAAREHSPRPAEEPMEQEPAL

[4] = test system: HepG2; experiment: Antiproliferative activity against human HepG2 cells after 72 hrs by MTT assay; type: functional, cell-based; conditions: HepG2, 72 h
[5] = test system: RPMI-8226; experiment: Antiproliferative activity against human RPMI8226 cells after 72 hrs by MTT assay; type: functional, cell-based; conditions: RPMI-8226, 72 h
[6] = test system: JeKo-1; experiment: Antiproliferative activity against human JeKo1 cells after 72 hrs by MTT assay; type: functional, cell-based; conditions: JeKo-1, 72 h
[7] = test system: JeKo-1; experiment: Induction of apoptosis in human JeKo1 cells assessed as late apoptotic cells at 10 nM after 48 hrs by annexin V-FITC/propidium iodide staining-based flow cytometric method (reference value: 3.07 %); type: functional
How it was run: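 Jeko-1 cells were grown in RPMI-1640 with 10% FBS at 37 °C under 5% CO2. They were exposed to 0, 10, 100 or 1000 nM for 48 h, then apoptosis induction was analysed.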

[8] = Clearance in Sprague-Dawley rat at 5 mg/kg, po measured upto 24 hrs by LC-MS/MS analysis; type: ADME, organism-based; conditions: in vivo
How it was run: (§1)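 SD rats (200-250 g), six per time point, given 5 mg/kg as a tail-vein bolus or orally. Blood was taken by cardiac puncture before dosing and at 5, 15, 30, 45 min and 1, 2, 4, 6, 8, 10, 12 and 24 h. Plasma was spun at 4000 g for 15 min at 4 °C and stored at -80 °C. Analysis was LC-MS/MS with multiple-reaction monitoring, followed by noncompartmental analysis.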

[9] = AUC ( 0 to t) in Sprague-Dawley rat at 5 mg/kg, po measured upto 24 hrs by LC-MS/MS analysis; type: ADME, organism-based; set-up: dose 5 mg/kg, time < 24 hr, route oral; conditions: in vivo; how it was run: as §1
[10] = Half life in Sprague-Dawley rat plasma at 5 mg/kg, po measured upto 24 hrs by LC-MS/MS analysis; type: ADME, organism-based; how it was run: as §1
[11] = test system: Daudi; experiment: Antitumour activity against human Daudi cells xenografted in NOD/SCID mouse assessed as increase in acetylated H4 expression at 10 mg/kg, iv treated on day 1,3 and 5 per week by immunohistochemical analysis; type: functional, organism-based
How it was run: (§2)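 Daudi s.c. xenografts in female NOD/SCID mice (5–6 weeks) were randomized six per group at 100–200 mm3. Dosing was 10 mg/kg i.v. or 20 mg/kg p.o. in 8% HP-β-CD on days 1, 3 and 5 weekly. Tumors were collected at study end for immunohistochemistry, with comparison to the control group.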

[12] = test system: Daudi; experiment: Antitumour activity against human Daudi cells xenografted in NOD/SCID mouse assessed as increase in acetylated H4 expression at 20 mg/kg, po treated on day 1,3 and 5 per week by immunohistochemical analysis; type: functional, organism-based; how it was run: as §2
[13] = test system: Daudi; experiment: Antitumour activity against human Daudi cells xenografted in NOD/SCID mouse assessed as DNA damage at 10 mg/kg, iv treated on day 1,3 and 5 per week; type: functional, organism-based; how it was run: as §2
[14] = Toxicity in NOD/SCID mouse xenografted with human Daudi cells assessed as abnormal behavior at 10 mg/kg, iv treated on day 1,3 and 5 per week and measured for every 2 days; type: organism-based; conditions: in vivo, 48 h
How it was run: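 Female NOD/SCID mice (5–6 weeks) bearing s.c. Daudi xenografts, six per group. Dosing was 10 mg/kg i.v. or 20 mg/kg p.o. in 8% HP-β-CD on days 1, 3 and 5 weekly. Behaviour was observed, and organ tissues were collected at sacrifice for H&E staining.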

Work on `Cc1ccc(CN2CCC(c3noc(CN(C)c4ncc(C(=O)NO)cn4)n3)CC2)cc1` yielded an inhibition [1] of 71%, an IC50 [2] of 0.26 µM and an IC50 [3] of 0.54 µM. For the same compound, the IC50 [4] was 0.013 µM, the IC50 [5] was 0.0156 µM and the IC50 [6] was 0.0072 µM. The Activity [7] was 2.24%, the CL/F [8] was 372 mL/min/kg and the AUC(0-t) at 24 h [9] was 232 ng·h/mL. For the same compound, the half-life [10] was 1.01 h, the Activity [11] was “Active” and the Activity [12] was “Active”. The Activity [13] was “Active” and the Activity [14] was “Non-Toxic”.
